According to ChEMBL document CHEMBL5058577, “EUbOPEN Chemogenomics Library 2 (Multiplex)” (2022):

Test system: Fibroblast
Test: Multiplex assay against human fibroblast
Format: toxicity, cell-based
Summary of the method: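 Imaging took place on a CQ1 microscope at 37°C and 5% CO2 once compound had been added to live cells stained at seeding with Hoechst33342, BioTracker Green Microtubule Cytoskeleton Dye, MitoTracker Red and Annexin V Alexa Fluor 680. CellPathfinder machine-learning gating classed cells as Hoechst high-intensity objects or normal cells, classed normal cells as having healthy, pyknosed or fragmented nuclei, and classed pyknosed cells as mitotic or apoptotic. Tubulin, mitochondrial-mass and membrane-permeability phenotypes are per cents of the healthy-nucleus cells.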

[1] = 12 h, 1 µM, compound concentration 1 uM, replicate 1
[2] = 12 h, 1 µM, compound concentration 1 uM, replicate 2
[3] = 12 h, 10 µM, compound concentration 10 uM, replicate 1
[4] = 12 h, 10 µM, compound concentration 10 uM, replicate 2
[5] = 24 h, 1 µM, compound concentration 1 uM, replicate 1
[6] = 24 h, 1 µM, compound concentration 1 uM, replicate 2
[7] = 24 h, 10 µM, compound concentration 10 uM, replicate 1
[8] = 24 h, 10 µM, compound concentration 10 uM, replicate 2
[9] = 48 h, 1 µM, compound concentration 1 uM, replicate 1
[10] = 48 h, 1 µM, compound concentration 1 uM, replicate 2
[11] = 48 h, 10 µM, compound concentration 10 uM, replicate 1
[12] = 48 h, 10 µM, compound concentration 10 uM, replicate 2

For `COC(c1ccccc1)(c1ccccc1)[C@H](Oc1nc(C)cc(C)n1)C(=O)O` [AMBRISENTAN], the “Population Apoptotic (%)” value [1] was 68%, the “Population Fragmented Nuclei (%)” value [1] was 13% and the “Population Healthy Nuclei (%)” value [1] was 66%. The “Population Hoechst High Intensity Objects (%)” value [1] was 1%, the “Population Membrane Permeable-Phenotype (%)” value [1] was 0% and the “Population Mitochondria Different-Phenotype (%)” value [1] was 4%. For the same compound, the “Population Mitotic Cells (%)” value [1] was 31%, the “Population Normal (%)” value [1] was 98% and the “Population Pyknosed Nuclei (%)” value [1] was 19%. The “Population Tubulin-Different-Phenotype (%)” value [1] was 29%, the “Total Cell Count” value [1] was 97 and the “Population Apoptotic (%)” value [2] was 30%. For the same compound, the “Population Fragmented Nuclei (%)” value [2] was 18%, the “Population Healthy Nuclei (%)” value [2] was 56% and the “Population Hoechst High Intensity Objects (%)” value [2] was 4%. The “Population Membrane Permeable-Phenotype (%)” value [2] was 1%, the “Population Mitochondria Different-Phenotype (%)” value [2] was 6% and the “Population Mitotic Cells (%)” value [2] was 69%. For the same compound, the “Population Normal (%)” value [2] was 95%, the “Population Pyknosed Nuclei (%)” value [2] was 25% and the “Population Tubulin-Different-Phenotype (%)” value [2] was 37%. For the same compound, the “Total Cell Count” value [2] was 163, the “Population Apoptotic (%)” value [3] was 56% and the “Population Fragmented Nuclei (%)” value [3] was 8%. For the same compound, the “Population Healthy Nuclei (%)” value [3] was 70%, the “Population Hoechst High Intensity Objects (%)” value [3] was 5% and the “Population Membrane Permeable-Phenotype (%)” value [3] was 0%. For the same compound, the “Population Mitochondria Different-Phenotype (%)” value [3] was 11%, the “Population Mitotic Cells (%)” value [3] was 43% and the “Population Normal (%)” value [3] was 94%. The “Population Pyknosed Nuclei (%)” value [3] was 21%, the “Population Tubulin-Different-Phenotype (%)” value [3] was 25% and the “Total Cell Count” value [3] was 145. The “Population Apoptotic (%)” value [4] was 33%, the “Population Fragmented Nuclei (%)” value [4] was 39% and the “Population Healthy Nuclei (%)” value [4] was 25%. For the same compound, the “Population Hoechst High Intensity Objects (%)” value [4] was 4%, the “Population Membrane Permeable-Phenotype (%)” value [4] was 5% and the “Population Mitochondria Different-Phenotype (%)” value [4] was 0%. For the same compound, the “Population Mitotic Cells (%)” value [4] was 66%, the “Population Normal (%)” value [4] was 95% and the “Population Pyknosed Nuclei (%)” value [4] was 34%. The “Population Tubulin-Different-Phenotype (%)” value [4] was 35%, the “Total Cell Count” value [4] was 82 and the “Population Apoptotic (%)” value [5] was 62%. For the same compound, the “Population Fragmented Nuclei (%)” value [5] was 15%, the “Population Healthy Nuclei (%)” value [5] was 67% and the “Population Hoechst High Intensity Objects (%)” value [5] was 2%. For the same compound, the “Population Membrane Permeable-Phenotype (%)” value [5] was 0%, the “Population Mitochondria Different-Phenotype (%)” value [5] was 4% and the “Population Mitotic Cells (%)” value [5] was 37%. The “Population Normal (%)” value [5] was 97%, the “Population Pyknosed Nuclei (%)” value [5] was 17% and the “Population Tubulin-Different-Phenotype (%)” value [5] was 38%. For the same compound, the “Total Cell Count” value [5] was 95, the “Population Apoptotic (%)” value [6] was 34% and the “Population Fragmented Nuclei (%)” value [6] was 14%. For the same compound, the “Population Healthy Nuclei (%)” value [6] was 62%, the “Population Hoechst High Intensity Objects (%)” value [6] was 5% and the “Population Membrane Permeable-Phenotype (%)” value [6] was 3%. For the same compound, the “Population Mitochondria Different-Phenotype (%)” value [6] was 3%, the “Population Mitotic Cells (%)” value [6] was 65% and the “Population Normal (%)” value [6] was 94%. The “Population Pyknosed Nuclei (%)” value [6] was 23%, the “Total Cell Count” value [6] was 158 and the “Population Apoptotic (%)” value [7] was 69%. The “Population Fragmented Nuclei (%)” value [7] was 12%, the “Population Healthy Nuclei (%)” value [7] was 68% and the “Population Hoechst High Intensity Objects (%)” value [7] was 7%. The “Population Membrane Permeable-Phenotype (%)” value [7] was 0%, the “Population Mitochondria Different-Phenotype (%)” value [7] was 11% and the “Population Mitotic Cells (%)” value [7] was 30%. The “Population Normal (%)” value [7] was 92%, the “Population Pyknosed Nuclei (%)” value [7] was 18% and the “Population Tubulin-Different-Phenotype (%)” value [7] was 29%. The “Total Cell Count” value [7] was 149, the “Population Apoptotic (%)” value [8] was 27% and the “Population Fragmented Nuclei (%)” value [8] was 46%. For the same compound, the “Population Healthy Nuclei (%)” value [8] was 27%, the “Population Hoechst High Intensity Objects (%)” value [8] was 5% and the “Population Membrane Permeable-Phenotype (%)” value [8] was 5%. The “Population Mitochondria Different-Phenotype (%)” value [8] was 10%, the “Population Mitotic Cells (%)” value [8] was 72% and the “Population Normal (%)” value [8] was 94%. For the same compound, the “Population Pyknosed Nuclei (%)” value [8] was 26%, the “Population Tubulin-Different-Phenotype (%)” value [8] was 36% and the “Total Cell Count” value [8] was 73. For the same compound, the “Population Apoptotic (%)” value [9] was 60%, the “Population Fragmented Nuclei (%)” value [9] was 19% and the “Population Healthy Nuclei (%)” value [9] was 64%. For the same compound, the “Population Hoechst High Intensity Objects (%)” value [9] was 4%, the “Population Membrane Permeable-Phenotype (%)” value [9] was 1% and the “Population Mitochondria Different-Phenotype (%)” value [9] was 5%. The “Population Mitotic Cells (%)” value [9] was 40%, the “Population Normal (%)” value [9] was 95% and the “Population Pyknosed Nuclei (%)” value [9] was 16%. The “Population Tubulin-Different-Phenotype (%)” value [9] was 28%, the “Total Cell Count” value [9] was 93 and the “Population Apoptotic (%)” value [10] was 61%. The “Population Fragmented Nuclei (%)” value [10] was 24%, the “Population Healthy Nuclei (%)” value [10] was 54% and the “Population Hoechst High Intensity Objects (%)” value [10] was 0%. For the same compound, the “Population Membrane Permeable-Phenotype (%)” value [10] was 4%, the “Population Mitochondria Different-Phenotype (%)” value [10] was 10% and the “Population Mitotic Cells (%)” value [10] was 38%. The “Population Normal (%)” value [10] was 99%, the “Population Pyknosed Nuclei (%)” value [10] was 20% and the “Population Tubulin-Different-Phenotype (%)” value [10] was 42%. For the same compound, the “Total Cell Count” value [10] was 154, the “Population Apoptotic (%)” value [11] was 61% and the “Population Fragmented Nuclei (%)” value [11] was 14%. The “Population Healthy Nuclei (%)” value [11] was 71%, the “Population Hoechst High Intensity Objects (%)” value [11] was 7% and the “Population Membrane Permeable-Phenotype (%)” value [11] was 1%. For the same compound, the “Population Mitochondria Different-Phenotype (%)” value [11] was 10%, the “Population Mitotic Cells (%)” value [11] was 38% and the “Population Normal (%)” value [11] was 92%. For the same compound, the “Population Pyknosed Nuclei (%)” value [11] was 13%, the “Population Tubulin-Different-Phenotype (%)” value [11] was 34% and the “Total Cell Count” value [11] was 145. The “Population Apoptotic (%)” value [12] was 71%, the “Population Fragmented Nuclei (%)” value [12] was 50% and the “Population Healthy Nuclei (%)” value [12] was 31%. For the same compound, the “Population Hoechst High Intensity Objects (%)” value [12] was 3%, the “Population Membrane Permeable-Phenotype (%)” value [12] was 0% and the “Population Mitochondria Different-Phenotype (%)” value [12] was 0%. The “Population Mitotic Cells (%)” value [12] was 28%, the “Population Normal (%)” value [12] was 96% and the “Population Pyknosed Nuclei (%)” value [12] was 18%. The “Population Tubulin-Different-Phenotype (%)” value [12] was 62% and the “Total Cell Count” value [12] was 79.
